CHOP inh: CHOP inhibition in unfolded protein response; CHO-K1 CHOP-promoter luciferase, tunicamycin-induced, 15-18 h; 220,000 compounds, 3.8% hits; inhibition, % at 10 µM;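 active = compounds that reduced the stress-induced luciferase reporter signal by more than about 70% of percent inhibition, limit read from the data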;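 note: 0% = tunicamycin plus vehicle and 100% = wells without tunicamycin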
L major viab: reduces viability of Leishmania major promastigotes | resazurin fluorescence viability | inhibition, % at 10 µM | AID 1063 | 200,000 compounds, 9% hits; in the data active = inhibition above about 50%;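 note: promastigotes grown with compound for 44 hours at 28 °C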
bCat nuc transl: modulators of beta-catenin nuclear translocation. HeLa beta-catenin nuclear translocation, immunofluorescence imaging. nuclear translocation activity, % at 5 µM. 190,000 compounds, 0.3% hits;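 active = nuclear translocation activity above 50% at 5 µM, with a well cell count of 50 or more; inconclusive = wells under 50 cells across six images, flagged as toxic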;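 note: per-cell ratio of nuclear to cytoplasmic median beta-catenin stain intensity; plate controls were DMSO negative control for no effect and GSK-3 inhibitor IX positive control for full effect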
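Signal – beta-catenin immunofluorescence imaging with DAPI · Test system – human HeLa cell line · Dosing – 5 µM primary single dose, 0.1% DMSO, 0.02–20 µM confirmation series · Measure – % activation, nuclear-to-cytoplasmic median beta-catenin signal ratio per cell · Incubation – 24 h compound exposure at 37°C, 5% CO2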
Dynein cargo inh: blocks dynein driven cargo transport along microtubules. 3617.4 mouse cells, GR-EGFP nuclear translocation imaging; test concentration mostly 20 µM; stimulated with dexamethasone, 1 µM; stronger effect = lower value. z-score, hits read low. 220,000 compounds, 0.47% hits. AID 1381;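 active = plate z-score of nuclear minus cytoplasmic receptor signal below a set negative limit, without overly bright fluorescence or cell loss, cut at about -3.5 in these data, passing the limit was not always enough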;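 note: z-score of nuclear minus cytoplasmic ring GR-EGFP intensity difference per well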
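Buffer or medium: tet-free medium with charcoal-stripped serum / Also added: dexamethasone agonist, 1.0 µM final, for 30 min / Timing: induction 48 h, compound 1 h, agonist 30 min / Measured by: high-content fluorescence imaging after fixation / Read-out: nuclear-to-cytoplasmic GR-EGFP distribution per well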
Autophagy mod: modulators of autophagy. MEF GFP-LC3 puncta imaging; test concentration mostly 10 µM. calls only at 10 µM (by protocol). 190,000 compounds, 0.98% hits;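 active = percentage of spot-positive cells more than 3 SD above its plate mean, without a fluorescence outlier flag or 80% toxicity; inconclusive = no clear call, values can overlap the other calls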;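 note: spot-positive cell cutoff set from DMSO-treated cells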
MT stabilize HCS: microtubule stabilization, imaging screen | HeLa tubulin immunostaining HCS, 24 h; share of cells brighter than vehicle mean+2SD | % tubulin-high responders, % at 10 µM | 200,000 compounds, 0.83% hits | AID 2205;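 active = plate Z-score above 3 for both tubulin-high and condensed-nucleus cell shares, with cell loss under 80%, at 10 µM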;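 note: anti alpha tubulin signal scored within the nucleus-defined area of each cell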
L major 1uM: inhibitors of Leishmania major promastigote growth, repeat at 1 uM; shares compounds with L major viab; L. major promastigote growth, resazurin fluorescence, 48 h; inhibition, % at 1 µM; 1,100 compounds, 13% hits; AID 1258;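 active = inhibition above about 50% in both repeat tests, limit read from the data; inconclusive = one repeat under the set limit, the other over it; inactive = both repeats under the set limit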
* = called active by the depositor; i = inactive; ? = inconclusive; . = no result shown; + = active, no number. Rows were chosen to be rich in hits. Some 12% of all compounds tested hit in one or more screens of this group.

SMILES	CHOP inh	L major viab	bCat nuc transl	Dynein cargo inh	Autophagy mod	MT stabilize HCS	L major 1uM
O=c1[nH]ncc(N/N=C\c2cccs2)c1Cl	-4	-4	4	-0.89	i	6	.
Cc1cnc(C(=O)OCC(=O)c2csc(N3CCCCC3)n2)cn1	-11	-7	3	-1.5	i	3	.
Cc1ccc(/C=C(\C#N)c2nn(-c3ccccc3)c(N)c2C#N)cc1	-9	65*	0	-0.53	i	3	-6
Cc1ccc(S(=O)(=O)c2ccc(NN)cc2)cc1	61	97*	0	-0.64	i	3	-10
CC(=O)Nc1cccc(Oc2cc(C#N)c(C#N)cc2N2CCCCCC2)c1	40	61*	.	2.1	i	3	0
Cc1c(NC(=O)OC(C)C)sc(=S)n1C	7	97*	0	-1.4	i	3	10
O=C(O)c1ccccc1Sc1c([N+](=O)[O-])cc(C(F)(F)F)cc1[N+](=O)[O-]	42	-8	0	-1.6	i	4	.
COC(=O)Cn1c(=O)c(C(=O)CCl)c(N)n(Cc2ccccc2)c1=O	23	.	-1	-0.14	.	.	.
Cc1ccc(C(O)P(=O)(OC2CCCCC2)OC2CCCCC2)cc1 (stereo unspecified)	27	89*	.	-0.97	i	1	13
Cc1ccc(-c2nc(CSCC(=O)N3CCN(c4ccccn4)CC3)c(C)o2)cc1	78*	-4	.	-0.31	i	4	.
COc1ccc(CN2CCN(S(=O)(=O)c3ccc(NC(C)=O)cc3)CC2)cc1	6	.	1	1.2	.	.	.
Cc1cc(C)c(/C=N/n2c(C)cc(C)c(C#N)c2=O)c(C)c1	34	73*	.	1.7	i	2	20
COc1ccc(-n2c(Cc3cccn3C)nnc2SCC(=O)Nc2ccccc2)cc1	-1	5	-2	-0.097	.	4	.
C=CCOc1ccc2c(c1)c(S(=O)(=O)c1ccc(C)cc1)cn2COC	.	88*	-5	1.1	i	1	-21
CCCCn1ccnc1C(=O)c1ccc(S(=O)(=O)N(CCOC)CCOC)cc1	5	-4	1	0.95	i	1	.
CCSC1=N/C(=C\c2cccc(F)c2)C(=O)S1	55	60*	0	-0.88	i	2	-16
CC(C)NC(=O)C1CCN(C2CCN(Cc3nc(C(C)C)cs3)CC2)CC1	-6	21	0	-0.26	i	3	.
Cc1c([N+](=O)[O-])ccc(S(=O)(=O)N2CCC(C(N)=O)CC2)c1C	33	84*	-3	1.5	i	2	-9
COc1ccc(/C=C/c2cc[n+](C(=O)Cc3ccccc3)cc2)cc1	-3	100*	11	-1.5	i	11	98*
CCOC(=O)N1CCC(NS(=O)(=O)c2cc3c(cc2Cl)NC(=O)CO3)CC1	-8	55*	0	0.8	i	4	-8
Cc1ccc(O)c(C(=O)/C=C/c2ccc3c(c2)OCCO3)c1	-44	18	0	0.55	i	6	.
COc1ccc(NC(=O)c2ccccc2)c([N+](=O)[O-])c1	-10	7	-2	0.17	i	4	.
COc1cc(CN2CCCC(C(=O)c3ccccc3SC)C2)cc(OC)c1 (stereo unspecified)	50	6	-1	0.1	i	2	.
CC(=O)c1ccc(Oc2cc(-c3ccccc3)nc(-c3ccccc3)n2)cc1	31	38	-1	1.5	i	2	.
C=CCSc1nnc2c(n1)[nH]c1c(C)cccc12	38	61*	1	-0.22	i	5	11
SMILES	CHOP inh	L major viab	bCat nuc transl	Dynein cargo inh	Autophagy mod	MT stabilize HCS	L major 1uM
Cc1ccc(-c2cn(-c3ccccc3)c3[n+]2CCCS3)cc1	36	100*	-2	-0.47	i	3	46
Cc1ccc(C2N3CC4([N+](=O)[O-])CN2CC([N+](=O)[O-])(C3)C4(C)C)cc1 (stereo unspecified)	-12	65*	2	0.33	i	4	3
COc1cc2c(cc1NC(=S)NC(=O)c1c(OC)cccc1OC)oc1ccccc12	-16	88*	0	0.9	i	2	46
COc1ccc(N2COC3c4cccc5cccc(c45)C32)cc1 (stereo unspecified)	36	75*	-4	0.59	i	5	-3
NC(=O)N/N=C/c1ccc(N2CCOCC2)s1	0	60*	5	-0.43	i	4	-8
Cc1ccccc1OCCSc1nnc(-c2cccnc2)n1N	15	1	3	-0.015	i	3	.
CC1=CC(=C2C(=O)c3ccccc3C2=O)C=C(C)N1C	21	6	1	0.81	i	5	.
CCOC(=O)c1ccc(-c2ccc(CO)o2)cc1	-43	-7	-1	-0.19	i	2	.
NC(N)=NC1=NC(=O)/C(=C/c2ccccc2-n2cccn2)S1	5	-7	-2	-0.44	i	3	.
Cc1ccc(OCc2nc(C#N)c(N3CCCCC3)o2)cc1	19	.	4	0.0034	.	.	.
CCC(CO)Nc1nc(NCc2ccccc2)c2ncn(C(C)C)c2n1 (stereo unspecified)	13	.	.	.	.	.	.
Nc1nnn(CC(=O)N/N=C/c2cn[nH]c2-c2ccccc2)n1	15	.	-1	0.62	.	.	.
O=C(O/N=C/C1=C(Cl)c2ccccc2CC1)c1ccc(F)cc1	21	2	-2	2.4	i	1	.
O=C(COC(=O)CNS(=O)(=O)c1c(Cl)cccc1Cl)Nc1cccnc1Cl	0	-6	-3	-0.52	i	2	.
Cc1cc(C)n(CCc2nc(-c3cc4ccccc4o3)cs2)n1	57	100*	0	0.61	i	2	-2
COc1ccc(S(=O)(=O)N2CC(O)C[C@H]2C(=O)OCC(=O)N2CCCCCC2)cc1 (stereo partly specified)	-4	-3	2	0.035	i	2	.
Cc1c(C#N)c2ccccc2n1CC(=O)NCCc1c[nH]c2ccccc12	38	27	0	-0.28	i	2	.
CCCCCCCCn1cnc2c(N)c(C)c(C)cc21	81*	91*	.	0.7	i	2	-4
O=C(CS(=O)(=O)Cc1ccccc1)Nc1ccc(S(=O)(=O)N2CCOCC2)cc1	-11	-4	0	0.28	i	3	.
